Laboratory results: the M2OR odorant receptor database

biological target: T1, OR2W1 (Homo sapiens) (UniProt Q9Y3N9); details: stereoisomer not certain
T1 sequence (whole entry): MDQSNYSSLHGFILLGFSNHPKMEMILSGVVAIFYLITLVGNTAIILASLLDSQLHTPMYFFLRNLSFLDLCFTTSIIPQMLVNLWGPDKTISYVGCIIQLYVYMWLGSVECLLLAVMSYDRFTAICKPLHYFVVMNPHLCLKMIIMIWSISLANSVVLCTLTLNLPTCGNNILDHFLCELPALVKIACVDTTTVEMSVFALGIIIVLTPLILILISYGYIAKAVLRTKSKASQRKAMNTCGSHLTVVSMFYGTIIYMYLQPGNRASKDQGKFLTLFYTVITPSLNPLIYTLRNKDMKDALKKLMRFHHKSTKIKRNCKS
How it was run: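 Each receptor–molecule pair is labelled responsive or non-responsive (inactive) according to whether the original authors judged the measured signal statistically different from baseline. The data were taken from the main text and supplementary material of published papers and checked for typos and inconsistencies. Assay methods differed by source, with transient luciferase assays in mammalian cell lines being common.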

Odorant receptor agonist call, active:
CSSSC
CCCCCCCCC(=O)O
CCC(=O)C(=O)CC
CCCCC(=O)CC(C)=O
CCC(C)CCC(=O)[O-] (centres undefined)
CCCCCC(=O)CC(C)=O
CC(=O)OCc1ccccc1
O=C1CCOc2ccccc21
CC(C)=CCCC(C)CCO (centres undefined)
CCCCC(C)=O

Odorant receptor agonist call, inactive:
CCCCC(CC)CCC(=O)O (centres undefined)
COc1nccnc1CC(C)C
C=Cc1ccc(O)c(OC)c1
CC=CC(=O)C1=C(C)CCCC1(C)C
CSCCC=O
O=C(O)CCc1ccccc1
CCC(C)c1nccnc1OC (centres undefined)
CSSc1ccoc1C
O=C1Cc2ccccc2O1
CCCc1ccc(O)c(OC)c1
CCCCCCCCC1CCC(=O)O1 (centres undefined)
C=CCOC(=O)CCCCCC
CC(=O)CC(C)(C)S
CC1=CCC2CC1C2(C)C (centres undefined)
CSCCCO
CC(=O)C(C)C(C)=O
C=CC(=O)CC
COc1ccc2ccc(=O)oc2c1
COC1=C(C)OC(C)C1=O (centres undefined)
CC12CCC(CC1=O)C2(C)C (centres undefined)
CCC(C)C(=O)OC (centres undefined)
CCOC(C)OCC
COC(=O)C(C)C
CC(=O)C(C)O (centres undefined)
